# From the EternaBench riboswitch data
# Tested on: MS2 coat protein
# Assay: apparent Kd, MS2 coat protein; higher = weaker binding; RNA-MaP array; FMN 200 µM where present
# Method in brief: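 Binding was read on Illumina sequencing-chip clusters where stalled E. coli RNA polymerase had transcribed each design. A titration of SNAP-549-labelled MS2 coat protein began at 0.7 or 1.5 nM and doubled to 3 µM, once without ligand and once with constant ligand, in 100 mM Tris-HCl pH 7.5, 80 mM KCl, 4 mM MgCl2, BSA, DTT, yeast tRNA and Tween-20. The apparent Kd is the median of filtered per-cluster binding-curve fits, based on green signal normalised to red-channel RNA signal and control-cluster median Fmax.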
# [1] = designed as: OFF switch for flavin mononucleotide, no ligand
# [2] = ligand present: flavin mononucleotide, designed as: OFF switch for flavin mononucleotide
# [3] = designed as: ON switch for flavin mononucleotide, no ligand
# [4] = ligand present: flavin mononucleotide, designed as: ON switch for flavin mononucleotide
Sequence,apparent Kd [1],apparent Kd [2],apparent Kd [3],apparent Kd [4]
GUAGAGUAAGGAUAUAGUGAAUAGGAUAGAAUGGUUAGAAACUAGAAGGUACAUGAGGAUCACCCAUGUAAUGU,23.6 nM,21.2 nM,–,–
GGAUCACGAGGAUAUCGAUUUUAGUACAUGAGGAUCACCCAUGUUGUCCAGGUCUCGAUUCGAGAAGGCGUGAUUC,36.6 nM,59.2 nM,–,–
AAUAACAGAGGAUAUACUAUUUUAUGUGUUUGUUAUUUUGAACAUGAGGAUCACCCAUGUAGAAGGCUGAUUAA,44.4 nM,43.9 nM,–,–
GCUAUCGCAUGAGGAUAUGGUCAGCUUUGCUGACCAGAAGGCAUGUCAUAAGACAUGAGGAUCACCCAUGUAGUUAAGAUAGCA,–,–,840 nM,50.5 nM
CGCUACGUUUCGUAGCAGUGUCAUCGAGAAGGCCCUGACAUGAGGAUCACCCAUGUUAAAACACAGGAGGAUAUCGAUGAUACA,–,–,4.39 nM,4.56 nM
GGUUGGCGAGGAUAUACAUGAGGAUCACCCAUGUGGUCCUGCGGUGGUUUCGCCCUUUGUAGAAGGCGCGGGUC,40.9 nM,40.5 nM,–,–
GACUCGCGCACAGGAUAUCCACGUAGCGGACGUGGAGAAGGGUGACAUGAGGAUCACCCAUGUACGUGAGUCUAGAUCACUUCC,–,–,40.2 nM,22.8 nM
UCUGCAUAGUCAGGAUAUGCAAAGUAAGCUAUGGAAACAUAGCUUACAACAUGAGGAUCACCCAUGUAGAAGGGACUGUGCAGA,14.1 nM,13 nM,–,–
UGGAUGUAGGAGAAGGAGGACUUCAUGAGGAUCACCCAUGUGUUAGUACUUAGGAUAUUUGACAACAUGAGGAUCACCCAUGUC,–,–,138 nM,113 nM
UUUUAACAUGAGGAUCACCCAUGUGAGGAUAUCGAAAUUUAUAUUAAUAUUAAUUUAUCGAGAAGGCACAUUUU,107 nM,133 nM,–,–
AAAACAUGAGGAUCACCCAUGUAAAGAUCGGUUGAUGAAAGUGAGGAUAUACAAAAUUUUAUGGAGUAGAAGGCACUGGGUUGA,–,–,67.4 nM,47.7 nM
AGGGUAUGAACAUGAGGAUCACCCAUGUACUAGGAAACGAAUGAGGAUAUCGAUAGCAAAGCUAUCGAGAAGGCAUGGGACCCU,–,–,322 nM,59.2 nM
GGGCCGGUGGAGAAGGAGCUUACGAAACGUAGGCUAGGAUAUCCACAUGAGGAUCACCCAUGUGGGAAUAUCUGAUUUUCGCAG,4 nM,5.26 nM,–,–
GCACUGACAGGAUAUACAUGAGGAUCACCCAUGUGACCCUUAGAGUACUCGCGUACUCGUAGAAGGGUCUGUGC,36 nM,105 nM,–,–
UUAAAUCAUGUAGGAUAUGCAUGGCGAAGCUACGCAGAAGGACAUGAGGAUCACCCAUGUUAAAGCUACCGGAUACGGUGGCAA,109 nM,195 nM,–,–
UGGUACUAGGGAGGAUAUGGGAAGAUACAUGAGGAUCACCCAUGUUUAAGAAUGCCGAGAGGCAACUAGAAGGCCCUAGAACCU,–,–,406 nM,19.7 nM
AAAAAACAUGAGGAUCACCCAUGUGAGGAUAUGCGAAAAAAAAAAAAAAAAAAAAAAAGCAGAAGGUACAAAAA,92.2 nM,47.6 nM,–,–
CCGGCAUAGGAGGAUAUAGGAGUCGAUAGACACCUAGAAGGCCUGACAUGAGGAUCACCCAUGUGUCCUACCGG,14.1 nM,23.2 nM,–,–
ACGUGACAUGAGGAUCACCCAUGUGAGGAUAUCUGGAUAAUUUUUAUUUUAGAUAUCCAGAGAAGGCACAUGUU,206 nM,173 nM,–,–
GGAGAGUUCACAGGAUAUCAUGGGUAGUUAUUUUGAGAAGGGUGAACAAGGAACAUGAGGAUCACCCAUGUAUCCUGGGAGGGC,–,–,24.4 nM,36.8 nM
AAGUAGGGAGGAUAUACAUAGAUACAGAUUCGUGUAGAACUACAUGAGGAUCACCCAUGUAGAAGGCCCUAAUA,18.1 nM,41.6 nM,–,–

Sequence,apparent Kd [1],apparent Kd [2],apparent Kd [3],apparent Kd [4]
GUCAGCUCGUGAGGAUAUACAACACUGCGUCGGCAGUGUAUUAAGAUCACAUGAGGAUCACCCAUGUAGAAGGCACGAGCUGAU,13.4 nM,223 nM,–,–
GGGUACAUCGGAGGAUAUCAUGUAAAUACAUGAGGAUCACCCAUGUCGAUGGAGACAUCGGAGUUUGAGAAGGCCGAUGUACCG,–,–,150 nM,6.58 nM
AGUAAGAUGCAGAAGGUGUCAGCGAGAGCUGCGACAUGAGGAUCACCCAUGUGUCGGUGACGACACAAGGAUAUGCAUCUUACA,–,–,407 nM,227 nM
CAUUAAUUAAUUAUAUUAAUUAUACAGGAUAUGUAACAUGAGGAUCACCCAUGUAUUCAAUGUAAACAGAAGGGUAUAUCUAGU,14.6 nM,13 nM,–,–
CUAGUAUAUCAGGAUAUGAUAAUGUGUAGUAUAUCAGAAGGGAUGACAUGAGGAUCACCCAUGUUAAGGGAUGA,58.1 nM,118 nM,–,–
ACCAUUUACUAAUUAUCUAUACAUGAGGAUCACCCAUGUUAAGAGGAUAUCAUCGUGAAACACGAUGAGAAGGCUUAGCAUUCG,54.5 nM,187 nM,–,–
AAAAAACAUGAGGAUCACCCAUGUCCUCGGACAUGAGGAUAUGUACAGACUUCGGUCUGUACAGAAGGCAUGUCUU,–,–,302 nM,308 nM
UGGGUUUGUAGUUACAUCCCUACACAGGAUAUGGGUAGUUACAUGAGGAUCACCCAUGUUCGAACUCAGAAGGGUGGAUCGUUG,–,–,85.3 nM,11.3 nM
UGGUACAUCGGAGGAUAUCAUGUGAUAACAUGAGGAUCACCCAUGUCGAUGGAGACAUCGGAGAUUGAGAAGGCCGAUGUACCU,–,–,801 nM,84.2 nM
GUAGCAUACCGAGGAUAUUCAUAUAGUAAUCUAACAUGAGGAUCACCCAUGUGGCGAAAGCCUUGGGAGAAGGCGGAAUGCUAC,–,–,480 nM,35.6 nM
AAAAUGUGUACAUGAGGAUCACCCAUGUAUCGACUCCAAAGCAAGGAUAUGAUCAUGGGAAUUGGUCAGAAGGUGCAGGGUCUG,–,–,205 nM,25.8 nM
GCAGGCAACGAGAAGGGAGUACAUGAGGAUCACCCAUGUGUCCUCUGCGGCUCAGGAUAUCGCCCUGGGAAAGGUAAGCCUUAA,39.7 nM,176 nM,–,–
ACGCCCUAGUAGAAGGGACAUCGGCUGGUAAGCAUCAUCUCCUUCUCACAUGAGGAUCACCCAUGUCAGGAUAUACUAGGAUGC,12.2 nM,35.1 nM,–,–
UCAUAAUUGAUCCUAUUUACCAACAUGAGGAUCACCCAUGUGCAGGAUAUGCUAAAGAUAGAUAAGCAGAAGGGCAAAUACAUA,162 nM,756 nM,–,–
GGACGACUCAUUAACAUGAGGAUCACCCAUGUCAAAAGACAUGAGGAUAUGGAUCCUAAUUGGAUCCAGAAGGCAUGGUCGUCC,–,–,944 nM,51.8 nM
GCAUGCGAUAAUAUGUCUGAGGGCAGAAGGCACAUGAGGAUCACCCAUGUAACGAUCUCUUCAAGUGAGGAUAUGUGCUCAUUG,34 nM,85.2 nM,–,–
GGAAAACAUGAGGAUCACCCAUGUGAGGAUAUCGAUGUCCAGGGCCGGGUGCGGGACUCGAGAAGGCACUUGGA,64.5 nM,41.6 nM,–,–
UUAGCAACAUGAGGAUCACCCAUGUAGGAUAUCGCUAUUGUAAUCAUGAAACAUGAUUACAAUAGCGAGAAGGACAUAUGCUCC,7.17 nM,10.6 nM,–,–
UAUAUAUAGUAAGGAUAUGUAAUUAUUUUAGAAACAGAAGGUACUGACAUGAGGAUCACCCAUGUUUUAGUGUGGGCAUGUAGA,90.4 nM,147 nM,–,–
UUUGAUUGCACAGGAUAUUGUCAUUUGAGUUGUCAAGAAGGGUGUACAUGAGGAUCACCCAUGUAAUGGUUGCCUCGCUGACUU,95.7 nM,272 nM,–,–
AAUUACAGAUGAGGAUAUUGACAUGAGGAUCACCCAUGUAUUUGGGAAUGUUUACUGAAUUCUUACGAGAAGGUAUACGUACUU,122 nM,94.3 nM,–,–
